# System: Escherichia coli
# Experiment: Synergistic antibacterial activity against Escherichia coli DH10B transfected with pBC SK (-) KPC-3 assessed as meropenem MIC at 4 ug/ml by broth microdilution method
# Assay type: functional
# Settings: dose 4 µg/ml
row,Structure (SMILES),MIC [µg/mL]
1,NC(=O)[C@@H]1CC[C@@H]2CN1C(=O)N2OS(=O)(=O)[O-].[Na+] [AVIBACTAM SODIUM],≤ 0.12

# System: Acinetobacter baumannii
# Experiment: Synergistic antibacterial activity against Acinetobacter baumannii PR381 producing OXA-24/40 assessed as meropenem MIC at 4 ug/ml by broth microdilution method
# Assay type: functional
# Settings: dose 4 µg/ml
row,Structure (SMILES),MIC [µg/mL]
1,NC(=O)[C@@H]1CC[C@@H]2CN1C(=O)N2OS(=O)(=O)[O-].[Na+] [AVIBACTAM SODIUM],> 16

# Molecular target: not listed separately
# Experiment: Inhibition of bacteria ADC-7 assessed as apparent inhibition constant using nitrocefin as substrate
# Settings: not given
row,Structure (SMILES),Ki [µM]
1,NC(=O)[C@@H]1CC[C@@H]2CN1C(=O)N2OS(=O)(=O)[O-].[Na+] [AVIBACTAM SODIUM],19

# System: Klebsiella pneumoniae
# Experiment: Synergistic antibacterial activity against Klebsiella pneumoniae jefferson 1773 producing OXA-181 assessed as meropenem MIC at 4 ug/ml by broth microdilution method
# Assay type: functional
# Settings: dose 4 µg/ml
row,Structure (SMILES),MIC [µg/mL]
1,NC(=O)[C@@H]1CC[C@@H]2CN1C(=O)N2OS(=O)(=O)[O-].[Na+] [AVIBACTAM SODIUM],1

# System: Escherichia coli
# Experiment: Antibacterial activity against Escherichia coli DH10B transfected with pBC SK (-) PDC-3 by broth microdilution method
# Assay type: functional
# Settings: not given
row,Structure (SMILES),MIC [µg/mL]
1,NC(=O)[C@@H]1CC[C@@H]2CN1C(=O)N2OS(=O)(=O)[O-].[Na+] [AVIBACTAM SODIUM],> 16

# System: Escherichia coli
# Experiment: Synergistic antibacterial activity against Escherichia coli DH10B transfected with pBR322-catI-KPC-2 assessed as cefepime MIC at 4 ug/ml by broth microdilution method
# Assay type: functional
# Settings: dose 4 µg/ml
# Outline: (§1)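 Broth microdilution per CLSI guidelines, using custom frozen panels. […] Each partner drug was also tested alone. MICs were run in triplicate and the modal value is reported.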
row,Structure (SMILES),MIC [µg/mL]
1,NC(=O)[C@@H]1CC[C@@H]2CN1C(=O)N2OS(=O)(=O)[O-].[Na+] [AVIBACTAM SODIUM],≤ 0.12

# System: Klebsiella pneumoniae
# Experiment: Synergistic antibacterial activity against Klebsiella pneumoniae 1315/2198 producing KPC-3 assessed as meropenem MIC at 4 ug/ml by broth microdilution method
# Assay type: functional
# Settings: dose 4 µg/ml
# Outline: as §1
row,Structure (SMILES),MIC [µg/mL]
1,NC(=O)[C@@H]1CC[C@@H]2CN1C(=O)N2OS(=O)(=O)[O-].[Na+] [AVIBACTAM SODIUM],≤ 0.12

# System: Bacteria
# Experiment: Inhibition of bacteria ADC-7 assessed as second order rate constant K2/K using nitrocefin as substrate
# Settings: not given
row,Structure (SMILES),K
1,NC(=O)[C@@H]1CC[C@@H]2CN1C(=O)N2OS(=O)(=O)[O-].[Na+] [AVIBACTAM SODIUM],3.9 10^3/M/s

# System: Escherichia coli
# Experiment: Antibacterial activity against Escherichia coli DH10B transfected with pBC SK (-) OXA-48 by broth microdilution method
# Assay type: functional
# Settings: not given
row,Structure (SMILES),MIC [µg/mL]
1,NC(=O)[C@@H]1CC[C@@H]2CN1C(=O)N2OS(=O)(=O)[O-].[Na+] [AVIBACTAM SODIUM],> 16

# System: Acinetobacter baumannii
# Experiment: Synergistic antibacterial activity against Acinetobacter baumannii PR363 producing OXA-23 assessed as cefepime MIC at 4 ug/ml by broth microdilution method
# Assay type: functional
# Settings: dose 4 µg/ml
row,Structure (SMILES),MIC [µg/mL]
1,NC(=O)[C@@H]1CC[C@@H]2CN1C(=O)N2OS(=O)(=O)[O-].[Na+] [AVIBACTAM SODIUM],> 16

# System: Klebsiella pneumoniae
# Experiment: Synergistic antibacterial activity against Klebsiella pneumoniae 660/1568 producing KPC-3 assessed as meropenem MIC at 4 ug/ml by broth microdilution method
# Assay type: functional
# Settings: dose 4 µg/ml
# Outline: as §1
row,Structure (SMILES),MIC [µg/mL]
1,NC(=O)[C@@H]1CC[C@@H]2CN1C(=O)N2OS(=O)(=O)[O-].[Na+] [AVIBACTAM SODIUM],≤ 0.12

# System: Acinetobacter baumannii
# Experiment: Synergistic antibacterial activity against ADC deleted Acinetobacter baumannii assessed as meropenem MIC at 4 ug/ml by broth microdilution method
# Assay type: functional
# Settings: dose 4 µg/ml
row,Structure (SMILES),MIC [µg/mL]
1,NC(=O)[C@@H]1CC[C@@H]2CN1C(=O)N2OS(=O)(=O)[O-].[Na+] [AVIBACTAM SODIUM],≤ 0.12

# System: Klebsiella pneumoniae
# Experiment: Synergistic antibacterial activity against Klebsiella pneumoniae 977/1916 producing KPC-3 assessed as cefepime MIC at 4 ug/ml by broth microdilution method
# Assay type: functional
# Settings: dose 4 µg/ml
row,Structure (SMILES),MIC [µg/mL]
1,NC(=O)[C@@H]1CC[C@@H]2CN1C(=O)N2OS(=O)(=O)[O-].[Na+] [AVIBACTAM SODIUM],≤ 0.12

# System: Klebsiella pneumoniae
# Experiment: Synergistic antibacterial activity against Klebsiella pneumoniae 761/1723 producing KPC-3 assessed as cefepime MIC at 4 ug/ml by broth microdilution method
# Assay type: functional
# Settings: dose 4 µg/ml
# Outline: as §1
row,Structure (SMILES),MIC [µg/mL]
1,NC(=O)[C@@H]1CC[C@@H]2CN1C(=O)N2OS(=O)(=O)[O-].[Na+] [AVIBACTAM SODIUM],≤ 0.12

# System: Klebsiella pneumoniae
# Experiment: Synergistic antibacterial activity against Klebsiella pneumoniae 977/1916 producing KPC-3 assessed as meropenem MIC at 4 ug/ml by broth microdilution method
# Assay type: functional
# Settings: dose 4 µg/ml
row,Structure (SMILES),MIC [µg/mL]
1,NC(=O)[C@@H]1CC[C@@H]2CN1C(=O)N2OS(=O)(=O)[O-].[Na+] [AVIBACTAM SODIUM],≤ 0.12

# System: Escherichia coli
# Experiment: Synergistic antibacterial activity against Escherichia coli DH10B transfected with pBC SK (-) KPC-2 assessed as cefepime MIC at 4 ug/ml by broth microdilution method
# Assay type: functional
# Settings: dose 4 µg/ml
row,Structure (SMILES),MIC [µg/mL]
1,NC(=O)[C@@H]1CC[C@@H]2CN1C(=O)N2OS(=O)(=O)[O-].[Na+] [AVIBACTAM SODIUM],≤ 0.12

# System: Escherichia coli
# Experiment: Synergistic antibacterial activity against Escherichia coli DH10B transfected with pBC SK (-) OXA-48 assessed as cefepime MIC at 4 ug/ml by broth microdilution method
# Assay type: functional
# Settings: dose 4 µg/ml
# Outline: as §1
row,Structure (SMILES),MIC [µg/mL]
1,NC(=O)[C@@H]1CC[C@@H]2CN1C(=O)N2OS(=O)(=O)[O-].[Na+] [AVIBACTAM SODIUM],≤ 0.12

# System: Pseudomonas aeruginosa
# Experiment: Antibacterial activity against Pseudomonas aeruginosa CL232 by broth microdilution method
# Assay type: functional
# Settings: not given
row,Structure (SMILES),MIC [µg/mL]
1,NC(=O)[C@@H]1CC[C@@H]2CN1C(=O)N2OS(=O)(=O)[O-].[Na+] [AVIBACTAM SODIUM],> 16

# System: Acinetobacter baumannii
# Experiment: Synergistic antibacterial activity against Acinetobacter baumannii PR420 producing OXA-23/24/40 assessed as cefepime MIC at 4 ug/ml by broth microdilution method
# Assay type: functional
# Settings: dose 4 µg/ml
row,Structure (SMILES),MIC [µg/mL]
1,NC(=O)[C@@H]1CC[C@@H]2CN1C(=O)N2OS(=O)(=O)[O-].[Na+] [AVIBACTAM SODIUM],> 16

# System: Escherichia coli
# Experiment: Synergistic antibacterial activity against Escherichia coli DH10B transfected with pBC SK (-) OXA-48 assessed as meropenem MIC at 4 ug/ml by broth microdilution method
# Assay type: functional
# Settings: dose 4 µg/ml
# Outline: as §1
row,Structure (SMILES),MIC [µg/mL]
1,NC(=O)[C@@H]1CC[C@@H]2CN1C(=O)N2OS(=O)(=O)[O-].[Na+] [AVIBACTAM SODIUM],≤ 0.12

# System: Acinetobacter baumannii
# Experiment: Synergistic antibacterial activity against Acinetobacter baumannii PR323 producing OXA-24/40 assessed as meropenem MIC at 4 ug/ml by broth microdilution method
# Assay type: functional
# Settings: dose 4 µg/ml
row,Structure (SMILES),MIC [µg/mL]
1,NC(=O)[C@@H]1CC[C@@H]2CN1C(=O)N2OS(=O)(=O)[O-].[Na+] [AVIBACTAM SODIUM],> 16

# System: Klebsiella pneumoniae
# Experiment: Synergistic antibacterial activity against Klebsiella pneumoniae 1084/1957 producing KPC-3 assessed as cefepime MIC at 4 ug/ml by broth microdilution method
# Assay type: functional
# Settings: dose 4 µg/ml
# Outline: as §1
row,Structure (SMILES),MIC [µg/mL]
1,NC(=O)[C@@H]1CC[C@@H]2CN1C(=O)N2OS(=O)(=O)[O-].[Na+] [AVIBACTAM SODIUM],≤ 0.12
